Experimental data from ChEMBL document CHEMBL1649306, “Arylimidamide DB766, a potential chemotherapeutic candidate for Chagas' disease treatment” (Antimicrob Agents Chemother, 2010).
pIC50: −log10 of the molar value. Active and inactive are the calls of the source. No cut-off for these calls is given here.

Assays:
[1] = system: Trypanosoma cruzi; experiment: Antitrypanosomal activity against Trypanosoma cruzi Columbian bloodstream forms infected in C3H mouse assessed as survival of mouse at 100 mg/kg/day, ip administered 5 days postinfection for 10 consecutive days measured after 31 days; type: functional; conditions: route intraperitoneal
Summary of the method: (§1)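 Male C3H/He (H-2k) mice infected i.p. with 5 × 10^3 Colombian-strain bloodstream trypomastigotes; only parasitemia-positive mice grouped (n ≥ 6). DB766 100 mg/kg/day given i.p. (0.1 ml) or by gavage (0.1 ml), daily for 10 treatments. Parasitemia by Pizzi-Brener method; mortality checked daily, expressed as cumulative percentage.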

[2] = system: Trypanosoma cruzi; experiment: Antitrypanosomal activity against Trypanosoma cruzi 855 epimastigotes after 24 hrs by light microscopy; type: functional, organism-based; conditions: Trypanosoma cruzi, 855, 24 h
Summary of the method: (§2)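 Epimastigotes from 5-day exponential cultures, 5 × 10^6 parasites/ml in LIT medium, incubated at 28°C up to 96 h with DB766 0 to 32 μM or Bz 0 to 250 μM. Counted daily in a Neubauer chamber. IC50 averaged from at least three determinations in duplicate.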

[3] = system: Trypanosoma cruzi; experiment: Antitrypanosomal activity against Trypanosoma cruzi Y epimastigotes after 24 hrs by light microscopy; type: functional, organism-based; summary of the method: as §2
[4] = system: Mus musculus; experiment: Hepatotoxicity against Swiss-Webster mouse assessed as GPT at 100 mg/kg/day measured after 14 days postinfection; type: toxicity, organism-based; conditions: in vivo, 336 h
[5] = system: Mus musculus; experiment: Hepatotoxicity in Swiss-Webster mouse assessed as effect on GPT level at 50 mg/kg/day, ip administered 21 days postinfection measured on day 120; type: toxicity, organism-based; parameters: route intraperitoneal; conditions: in vivo, 504 h
[6] = system: Trypanosoma cruzi; experiment: Antitrypanosomal activity against Trypanosoma cruzi MS1523 epimastigotes after 24 hrs by light microscopy; type: functional, organism-based; conditions: MS1523, 24 h; summary of the method: as §2
[7] = system: Trypanosoma cruzi; experiment: Antitrypanosomal activity against Trypanosoma cruzi 875 epimastigotes after 24 hrs by light microscopy; type: functional, organism-based; conditions: Trypanosoma cruzi, 875, 24 h; summary of the method: as §2
[8] = system: Mus musculus; experiment: Toxicity in female Swiss-Webster mouse assessed as mortality at cumulative dose of 200 mg/kg, ip measured after 48 hrs; type: organism-based; parameters: dose 200 mg/kg, route intraperitoneal; conditions: in vivo
Summary of the method: (§3)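 Uninfected 8–10-week-old female and male Swiss Webster and C3H/He (H-2k) mice injected i.p. on day 1 every 2 h with escalating doses: 5, 15, 30, 50 and 100 mg/kg (cumulative 20, 50, 100, 200 mg/kg). Toxic and subtoxic signs inspected on days 2–3 per OECD guidelines; tolerated dose set at 48 h.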

[9] = system: Mus musculus; experiment: Cardiotoxicity in […] mouse assessed as effect on heart rate level at 100 mg/kg/day, po; type: toxicity, organism-based; parameters: route oral; conditions: in vivo
Summary of the method: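 Colombian strain, 5 × 10³ bloodstream forms i.p. into male C3H/He mice; 100 mg/kg/day given i.p. or by gavage (0.1 ml) daily for 10 doses from parasitemia onset. Mice sedated with diazepam (20 mg/kg i.p.), supine; eight-lead ECG from subcutaneous limb needle electrodes plus precordial lead II. Signal-averaged ECG; heart rate as beats per minute.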

[10] = Toxicity in […](H-2k) mouse assessed as mortality at cumulative dose of 100 mg/kg, po measured after 48 hrs; type: organism-based; parameters: dose 100 mg/kg, route oral; conditions: in vivo, read-out: Activity
[11] = system: Trypanosoma cruzi; experiment: Antitrypanosomal activity against Trypanosoma cruzi Columbian bloodstream forms infected in C3H mouse assessed as decrease in parasite load at 100 mg/kg/day, ip administered 21 days postinfection measured on day 46; type: functional, organism-based
Summary of the method: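 C3H/He mice infected i.p. with 10^2 Colombian strain bloodstream forms. Treatment started at parasitemia onset (21 dpi) with daily doses for 10 treatments, 0.1 ml i.p. Parasitemia measured by the Pizzi-Brener method; n ≥ 6 parasitemic mice per group.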

[12] = system: Trypanosoma cruzi; experiment: Antitrypanosomal activity against Trypanosoma cruzi 958 epimastigotes after 24 hrs by light microscopy; type: functional, organism-based; conditions: Trypanosoma cruzi, 958, 24 h; summary of the method: as §2
[13] = system: Mus musculus; experiment: Hepatotoxicity in Swiss-Webster mouse assessed as increased GPT level at 100 mg/kg/day, ip administered 21 days postinfection measured on day 120; type: toxicity, organism-based; parameters: route intraperitoneal; conditions: in vivo, 504 h
[14] = system: Trypanosoma cruzi; experiment: Antitrypanosomal activity against Trypanosoma cruzi Y bloodstream forms infected in Swiss-Webster mouse assessed as survival of mouse at 100 mg/kg/day, ip administered 8 days postinfection measured on day 120; type: functional, organism-based
Summary of the method: (§4)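 Male Swiss mice infected i.p. with 10^4 Y strain bloodstream forms. Given 0.2 ml i.p. at 5 and 8 dpi, or daily for 10 days from 5 dpi; reference drug given by gavage. Parasitemia measured by the Pizzi-Brener method, cumulative mortality checked daily to 120 dpi, n ≥ 6 per group.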

[15] = system: Trypanosoma cruzi; experiment: Antitrypanosomal activity against Trypanosoma cruzi Columbian bloodstream forms infected in C3H mouse assessed as survival of mouse at 100 mg/kg/day, po administered 5 days postinfection for 10 consecutive days measured after 31 days; type: functional; summary of the method: as §1
[16] = system: Trypanosoma cruzi; experiment: Antitrypanosomal activity against Trypanosoma cruzi Columbian bloodstream forms infected in C3H mouse assessed as decrease in parasite load at 100 mg/kg/day, ip administered 5 days postinfection for 10 consecutive days measured after 31 days; type: functional; parameters: scale not given: the % may be the effect or the level left; conditions: route intraperitoneal
Summary of the method: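 C3H/He mice infected i.p. with 10^3 or 5 × 10^3 Colombian strain bloodstream forms. Treated daily for 10 days with 0.1 ml i.p. or by gavage, reference drug given by gavage. Parasitemia measured by the Pizzi-Brener method; n ≥ 6 parasitemic mice per group.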

[17] = system: Trypanosoma cruzi; experiment: Antitrypanosomal activity against Trypanosoma cruzi Y bloodstream forms infected in Swiss-Webster mouse assessed as decrease in parasite load at 100 mg/kg/day, po administered 5 days postinfection for 10 alternate days measured after 31 days; type: functional; parameters: scale not given: the % may be the effect or the level left
Summary of the method: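 Male Swiss mice infected with 10^4 Y strain bloodstream forms and treated every other day with 100 mg/kg/day, reference drug by gavage. Parasitemia measured by the Pizzi-Brener method.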

[18] = system: Mus musculus; experiment: Cytotoxicity against Swiss-Webster mouse assessed as effect on creatine kinase at 100 mg/kg/day measured after 14 days postinfection; type: organism-based; conditions: in vivo, 336 h
[19] = system: Mus musculus; experiment: Toxicity in […](H-2k) mouse assessed as effect on creatine kinase level at 100 mg/kg/day, po; type: organism-based; parameters: route oral; conditions: in vivo
[20] = system: Mus musculus; experiment: Toxicity in […](H-2k) mouse assessed as mortality at cumulative dose of 200 mg/kg, ip measured after 48 hrs; type: organism-based; parameters: dose 200 mg/kg, route intraperitoneal; conditions: in vivo; summary of the method: as §3
[21] = system: Trypanosoma cruzi; experiment: Antitrypanosomal activity against Trypanosoma cruzi 960 epimastigotes after 24 hrs by light microscopy; type: functional, organism-based; conditions: Trypanosoma cruzi, 960, 24 h; summary of the method: as §2
[22] = system: Trypanosoma cruzi; experiment: Antitrypanosomal activity against Trypanosoma cruzi Y bloodstream forms infected in Swiss-Webster mouse assessed as decrease in parasite load at 100 mg/kg/day, po administered 8 days postinfection measured on day 2; type: functional, organism-based; summary of the method: as §4
[23] = system: Mus musculus; experiment: Hepatotoxicity in Swiss-Webster mouse assessed as effect on GPT level at 25 mg/kg/day, ip administered 21 days postinfection measured on day 120; type: toxicity, organism-based; parameters: route intraperitoneal; conditions: in vivo, 504 h
[24] = system: Mus musculus; experiment: Toxicity in male Swiss-Webster mouse assessed as mortality at cumulative dose of 200 mg/kg, ip measured after 48 hrs; type: organism-based; parameters: dose 200 mg/kg, route intraperitoneal; conditions: in vivo; summary of the method: as §3
[25] = system: Trypanosoma cruzi; experiment: Antitrypanosomal activity against Trypanosoma cruzi 956 epimastigotes after 24 hrs by light microscopy; type: functional, organism-based; conditions: Trypanosoma cruzi, 956, 24 h; summary of the method: as §2
[26] = system: Trypanosoma cruzi; experiment: Antitrypanosomal activity against Trypanosoma cruzi Y infected in Swiss-Webster mouse assessed as decrease in parasite-induced weight loss at 100 mg/kg/day, ip administered 5 days post-infection for 10 consecutive days measured on day 120; type: functional, organism-based
Summary of the method: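 Body weight of infected, treated mice followed from 0 to 120 dpi.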

[27] = system: Trypanosoma cruzi; experiment: Antitrypanosomal activity against Trypanosoma cruzi RBVIII epimastigotes after 24 hrs by light microscopy; type: functional, organism-based; summary of the method: as §2
[28] = system: Mus musculus; experiment: Toxicity in male Swiss-Webster mouse assessed as weight loss at cumulative dose of 200 mg/kg, ip measured after 48 hrs; type: organism-based; parameters: dose 200 mg/kg, route intraperitoneal; conditions: in vivo
Summary of the method: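 Acute toxicity in 8–10-week-old Swiss Webster mice. i.p. injections every 2 h of 5, 15, 30, 50 and 100 mg/kg (cumulative 200 mg/kg) on day 1. Toxic and subtoxic signs inspected on days 2 and 3 per OECD guidelines; outcome read 48 h after injection.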

[29] = system: Trypanosoma cruzi; experiment: Antitrypanosomal activity against bloodstream forms of Trypanosoma cruzi Columbian after 24 hrs by light microscopy in presence of 50% mouse blood; type: functional, organism-based
Summary of the method: (§5)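 Bloodstream trypomastigotes kept at 4°C for 24 h in freshly isolated 50% mouse blood with serial dilutions (up to 32 μM). Motile live parasites counted in a Neubauer chamber by light microscopy; IC50 calculated as concentration reducing parasite number by 50%.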

[30] = system: Trypanosoma cruzi; experiment: Antitrypanosomal activity against bloodstream forms of Trypanosoma cruzi Y after 24 hrs by light microscopy in presence of 50% mouse blood; type: functional, organism-based; summary of the method: as §5
[31] = system: Trypanosoma cruzi; experiment: Antitrypanosomal activity against bloodstream forms of Trypanosoma cruzi YuYu after 24 hrs by light microscopy in presence of 50% mouse blood; type: functional, organism-based; summary of the method: as §5
[32] = system: Trypanosoma cruzi; experiment: Antitrypanosomal activity against bloodstream forms of Trypanosoma cruzi CL after 24 hrs by light microscopy in presence of 50% mouse blood; type: functional, organism-based; summary of the method: as §5

## O=C(Cn1ccnc1[N+](=O)[O-])NCc1ccccc1 [BENZNIDAZOLE]
[1]
  Activity: 99%
[2]
  pIC50: 4.90
  IC90: 226 µM
[3]
  pIC50: 5.12
  IC90: 86.6 µM
[4]
  Activity: Non-toxic
[5]
  Activity: Non-toxic
[6]
  pIC50: 5.28
  IC90: 30.6 µM
[7]
  pIC50: 5.10
  IC90: 196 µM
[8]
  Activity: Non-toxic
[9]
  Activity: Non-toxic
[10]
  mortality at 48 h: 100%
[11]
  Activity: inactive
[12]
  pIC50: 4.86
  IC90: 58.3 µM
[13]
  Activity: Toxic
[14]
  Activity: inactive
[15]
  Activity: 100%
[16]
  Activity: 100%
[17]
  Activity: 79.4%
[18]
  Activity: Non-toxic
[19]
  Activity: 68%
[20]
  Activity: Non-toxic
[21]
  pIC50: 5.19
  IC90: 38.2 µM
[22]
  Activity: inactive
[23]
  Activity: Non-toxic
[24]
  Activity: Non-toxic
[25]
  pIC50: 5.40
  IC90: 20.4 µM
[26]
  Activity: Active
[27]
  pIC50: 5.30
  IC90: 35.7 µM
[28]
  Activity: 7%

## N=C(N)c1ccc(-c2ccc(-c3ccc(C(=N)N)cc3)o2)cc1 [FURAMIDINE]
[29]
  pIC50: < 4.49
[30]
  pIC50: < 4.49
[31]
  pIC50: < 4.49
[32]
  pIC50: < 4.49
